Laboratory results: PMC2828537 (Pflugers Archiv : European journal of physiology, 2009)

Experiments:
Type in all cases: cell-based
[1] = target: T1, human TRPA1 endogenously expressed in WI-38 fibroblasts (Homo sapiens, UniProt O75762); assay: Whole-cell recordings of WI-38 cells
Summary of the method: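 WI-38 cells grown in MEM with 10% heat-inactivated FBS and penicillin/streptomycin at 37°C, 5% CO₂. Cells were detached with 0.05% trypsin plus 0.53 mM EDTA in Ca²⁺/Mg²⁺-free HBSS for 5–10 min, held at 37°C, then settled on polyornithine-coated coverslips for 3–5 min before perfusion. Whole-cell voltage clamp was sampled at 5 kHz, with 100 ms ramps from −100 to +100 mV (holding −60 mV) applied every 0.5 s.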

murine TRPV1 [2] = target: T2, murine TRPV1 (Mus musculus, UniProt Q704Y3); assay: Fura2 Ca2+ imaging of HEK293 cells transiently expressing TRPV1
Summary of the method: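 Murine TRPV1 (pIRES2EGFP) was transiently expressed in HEK293 cells, which were seeded on polyornithine coverslips one day after transfection. After 16 hrs, cells were loaded with 2 µM Fura2-AM plus 0.05% Pluronic F-127 (60 min, 37°C). Transfected cells were identified by GFP (470 nm). Imaging used 340/380 nm excitation and 510 nm emission at 22°C. Capsaicin and test compound were perfused at final concentration. Maximal Fura2 ratio change reported, n = 3.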

murine TRPV3 = target: T3, murine TRPV3 (Mus musculus, UniProt Q8K424); assay: Fluo4 [Ca2+]i assay in stable HEK293 TRPV3 cell line
T3 sequence (Q8K424 1-791): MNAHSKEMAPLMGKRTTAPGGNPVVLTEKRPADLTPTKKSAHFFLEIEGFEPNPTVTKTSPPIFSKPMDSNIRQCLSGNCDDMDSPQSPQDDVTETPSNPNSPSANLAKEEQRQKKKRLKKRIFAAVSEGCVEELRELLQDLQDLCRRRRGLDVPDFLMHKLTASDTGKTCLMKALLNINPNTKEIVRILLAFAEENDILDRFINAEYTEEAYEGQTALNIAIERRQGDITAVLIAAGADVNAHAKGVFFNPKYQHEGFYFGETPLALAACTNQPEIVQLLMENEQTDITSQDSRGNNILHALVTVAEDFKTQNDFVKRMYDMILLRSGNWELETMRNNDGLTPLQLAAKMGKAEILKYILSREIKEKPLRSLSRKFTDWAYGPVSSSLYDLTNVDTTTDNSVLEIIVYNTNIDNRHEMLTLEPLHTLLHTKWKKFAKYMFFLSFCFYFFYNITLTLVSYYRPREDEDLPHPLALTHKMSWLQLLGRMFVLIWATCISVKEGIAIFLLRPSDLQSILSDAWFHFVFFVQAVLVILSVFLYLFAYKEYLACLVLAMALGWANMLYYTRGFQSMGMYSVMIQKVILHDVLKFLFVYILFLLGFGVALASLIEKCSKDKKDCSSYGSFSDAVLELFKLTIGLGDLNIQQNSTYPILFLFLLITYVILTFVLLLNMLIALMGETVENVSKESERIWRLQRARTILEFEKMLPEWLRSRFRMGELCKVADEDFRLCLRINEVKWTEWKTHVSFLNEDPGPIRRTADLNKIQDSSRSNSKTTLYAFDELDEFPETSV
Summary of the method: (§1)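 Stable HEK293 lines expressing murine TRPV3 (clonal) or TRPM8 (polyclonal), selected with 400 µg/ml G418. Seeded at ~100,000 cells/well on polyornithine-treated wells and grown 14–18 hrs. Loaded with 2 µM Fluo4-AM plus 0.05% Pluronic F-127 in ECS (pH 7.4) for 60 min at 37°C, with 2 mM probenecid throughout. Test compound and channel agonist added robotically. Fluorescence read at ex 494/em 525 nm, 0.67 Hz, 20–25°C. Maximal fluorescence change reported, n = 3.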

[3] = target: human TRPA1 Cys621Ser, Cys641Ser and Cys665Ser triple mutant (Homo sapiens, UniProt O75762, C621S/C641S/C665S); assay: Currents of human TRPA1 triple cysteine mutant; conditions: HH, unpublished results
rat TRPA1 = rat TRPA1 (Rattus norvegicus, UniProt Q6RI86); assay: Two-electrode voltage clamp of Xenopus oocytes expressing rat TRPA1; conditions: for response to FFA and AITC together, % of that evoked by FFA alone: 30 µM FFA + 3 µM AITC; for current stimulated by FFA and CA together, % of that evoked by FFA: 30 µM FFA + 3 µM CA; for current with FFA at 14°C, % of that evoked by the same concentration at 22°C / increase of FFA-activated current by raising bath Ca2+ to 10 mM / decrease of FFA-activated current amplitude in BAPTA-injected oocytes: 30 µM FFA; for decrease of FFA-activated current amplitude in BAPTA-injected oocytes / EC50: nominally Ca2+-free bath; for decrease of FFA-activated current amplitude in BAPTA-injected oocytes: BAPTA ~2.5 mM
murine TRPV1 [4] = target: T2, murine TRPV1; assay: Two-electrode voltage clamp of Xenopus oocytes expressing murine TRPV1; conditions: 100 µM FFA with 100 µM 2APB
Summary of the method: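 Collagenase-defolliculated Xenopus oocytes (>1.5 mm) were injected with 5 ng cRNA and kept 2–5 days at 19°C in ND96. Two-electrode clamp used a nominally Ca²⁺-free bath (pH 7.4), holding −20 mV, a 20 ms step to −100 mV, then a 200 ms ramp to +100 mV each second, at 22°C.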

HEK293 cells = assay: Fluo4 [Ca2+]i assay in parental HEK293 cells; conditions: 300 µM
Summary of the method: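 Wild-type HEK293 cells in DMEM (4.5 mg/ml glucose, 10% heat-inactivated FBS, penicillin/streptomycin), plated on polyornithine-treated wells for 14–18 hrs. Loaded with Fluo4-AM (2 µM, 60 min, 37°C) in ECS with 2 mM probenecid, then washed. Test compound was given robotically at 300 µM final. Fluorescence was read on a plate reader at ex 494/em 525 nm, 0.67 Hz, 20–25°C.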

[5] = target: T1, human TRPA1 endogenously expressed in WI-38 fibroblasts; assay: Fluo4 [Ca2+]i assay in WI-38 fibroblasts
murine TRPM8 = murine TRPM8 (Mus musculus, UniProt Q8R4D5); assay: Fluo4 [Ca2+]i assay in stable HEK293 TRPM8 cell line
Summary of the method: as §1

human TRPA1 = human TRPA1 (Homo sapiens, UniProt O75762); assay: Fluo4 [Ca2+]i assay in HEK-A1 cells
[6] = high concentrations of FFA (30 to 300 µM)

T1 sequence (O75762 whole entry, the tested form may be a part): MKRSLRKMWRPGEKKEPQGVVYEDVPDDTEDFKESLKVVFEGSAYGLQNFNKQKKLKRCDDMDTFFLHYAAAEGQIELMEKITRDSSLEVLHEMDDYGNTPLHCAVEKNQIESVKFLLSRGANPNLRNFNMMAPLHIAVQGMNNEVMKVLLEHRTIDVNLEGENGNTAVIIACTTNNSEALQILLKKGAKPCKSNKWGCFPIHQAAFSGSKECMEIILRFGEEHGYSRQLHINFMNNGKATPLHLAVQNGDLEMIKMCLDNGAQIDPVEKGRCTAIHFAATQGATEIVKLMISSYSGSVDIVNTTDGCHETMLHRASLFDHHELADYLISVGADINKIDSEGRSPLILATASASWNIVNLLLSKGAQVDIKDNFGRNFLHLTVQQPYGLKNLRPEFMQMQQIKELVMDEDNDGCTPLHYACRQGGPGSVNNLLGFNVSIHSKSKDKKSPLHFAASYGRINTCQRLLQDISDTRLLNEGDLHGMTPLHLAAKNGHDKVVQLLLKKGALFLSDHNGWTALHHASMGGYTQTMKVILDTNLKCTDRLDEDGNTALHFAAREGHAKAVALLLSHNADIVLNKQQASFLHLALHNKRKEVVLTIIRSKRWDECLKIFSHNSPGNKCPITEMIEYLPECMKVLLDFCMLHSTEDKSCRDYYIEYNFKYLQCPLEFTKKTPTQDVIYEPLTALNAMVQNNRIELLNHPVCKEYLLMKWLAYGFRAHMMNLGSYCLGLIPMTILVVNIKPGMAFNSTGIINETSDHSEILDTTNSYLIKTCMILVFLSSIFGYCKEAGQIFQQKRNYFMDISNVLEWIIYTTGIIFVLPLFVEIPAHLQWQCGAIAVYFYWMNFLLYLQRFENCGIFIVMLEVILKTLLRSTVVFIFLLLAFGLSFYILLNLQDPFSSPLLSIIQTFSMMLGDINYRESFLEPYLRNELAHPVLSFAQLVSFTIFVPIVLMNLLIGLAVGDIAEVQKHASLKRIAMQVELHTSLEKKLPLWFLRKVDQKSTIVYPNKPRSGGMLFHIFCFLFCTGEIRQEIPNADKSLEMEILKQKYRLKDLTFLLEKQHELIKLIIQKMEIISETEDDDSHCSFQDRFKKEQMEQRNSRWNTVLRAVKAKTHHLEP
T2 sequence (Q704Y3 whole entry, the tested form may be a part): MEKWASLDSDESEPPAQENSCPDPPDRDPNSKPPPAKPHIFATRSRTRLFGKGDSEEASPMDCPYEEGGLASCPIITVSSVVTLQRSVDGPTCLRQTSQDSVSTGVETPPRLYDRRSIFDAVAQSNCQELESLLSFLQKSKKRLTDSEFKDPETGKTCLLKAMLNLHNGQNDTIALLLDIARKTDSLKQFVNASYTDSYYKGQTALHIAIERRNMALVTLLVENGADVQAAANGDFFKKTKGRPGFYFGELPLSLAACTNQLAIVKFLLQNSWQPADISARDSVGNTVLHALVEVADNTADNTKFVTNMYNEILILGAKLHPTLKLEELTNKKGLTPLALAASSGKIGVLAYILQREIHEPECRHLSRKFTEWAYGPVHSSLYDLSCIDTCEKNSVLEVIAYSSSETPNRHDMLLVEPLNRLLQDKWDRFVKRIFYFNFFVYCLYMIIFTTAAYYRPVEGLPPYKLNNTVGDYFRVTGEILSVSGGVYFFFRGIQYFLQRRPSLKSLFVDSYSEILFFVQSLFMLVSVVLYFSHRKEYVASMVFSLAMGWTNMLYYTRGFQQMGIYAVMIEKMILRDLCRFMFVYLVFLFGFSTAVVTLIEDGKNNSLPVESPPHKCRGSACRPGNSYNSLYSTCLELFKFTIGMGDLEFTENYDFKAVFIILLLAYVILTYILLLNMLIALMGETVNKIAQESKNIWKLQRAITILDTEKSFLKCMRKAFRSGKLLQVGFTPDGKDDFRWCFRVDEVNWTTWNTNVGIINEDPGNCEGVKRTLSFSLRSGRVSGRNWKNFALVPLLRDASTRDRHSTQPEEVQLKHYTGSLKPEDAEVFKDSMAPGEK
Chain of rat TRPA1 (Q6RI86 whole entry): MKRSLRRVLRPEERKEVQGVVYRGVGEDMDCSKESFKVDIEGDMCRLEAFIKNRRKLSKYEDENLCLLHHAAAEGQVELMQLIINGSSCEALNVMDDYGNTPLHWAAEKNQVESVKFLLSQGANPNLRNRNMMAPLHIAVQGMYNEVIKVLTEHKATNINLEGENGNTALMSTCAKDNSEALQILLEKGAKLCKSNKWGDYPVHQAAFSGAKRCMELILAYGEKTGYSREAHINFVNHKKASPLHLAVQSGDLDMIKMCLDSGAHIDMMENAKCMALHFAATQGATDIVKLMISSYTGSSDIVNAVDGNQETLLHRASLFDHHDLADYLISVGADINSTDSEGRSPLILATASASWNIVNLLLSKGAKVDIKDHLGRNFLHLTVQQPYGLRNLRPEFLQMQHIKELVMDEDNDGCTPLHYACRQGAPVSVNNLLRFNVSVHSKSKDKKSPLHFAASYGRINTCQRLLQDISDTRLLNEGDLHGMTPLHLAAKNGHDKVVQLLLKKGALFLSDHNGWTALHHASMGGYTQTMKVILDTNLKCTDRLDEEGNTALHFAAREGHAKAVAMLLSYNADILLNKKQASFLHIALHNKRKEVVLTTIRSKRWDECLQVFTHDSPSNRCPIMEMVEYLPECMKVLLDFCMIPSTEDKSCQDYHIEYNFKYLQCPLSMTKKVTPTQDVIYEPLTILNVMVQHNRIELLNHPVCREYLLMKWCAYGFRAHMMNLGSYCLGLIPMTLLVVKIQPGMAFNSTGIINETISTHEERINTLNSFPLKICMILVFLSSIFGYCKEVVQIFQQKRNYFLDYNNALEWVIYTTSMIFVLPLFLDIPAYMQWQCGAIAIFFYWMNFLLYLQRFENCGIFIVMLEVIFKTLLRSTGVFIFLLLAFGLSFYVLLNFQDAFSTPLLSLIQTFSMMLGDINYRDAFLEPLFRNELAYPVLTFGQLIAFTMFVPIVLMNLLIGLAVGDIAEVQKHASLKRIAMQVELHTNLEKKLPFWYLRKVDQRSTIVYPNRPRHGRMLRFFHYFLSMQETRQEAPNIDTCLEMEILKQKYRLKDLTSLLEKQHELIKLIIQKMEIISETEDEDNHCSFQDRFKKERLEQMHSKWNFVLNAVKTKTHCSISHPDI
Chain of murine TRPM8 (Q8R4D5 whole entry): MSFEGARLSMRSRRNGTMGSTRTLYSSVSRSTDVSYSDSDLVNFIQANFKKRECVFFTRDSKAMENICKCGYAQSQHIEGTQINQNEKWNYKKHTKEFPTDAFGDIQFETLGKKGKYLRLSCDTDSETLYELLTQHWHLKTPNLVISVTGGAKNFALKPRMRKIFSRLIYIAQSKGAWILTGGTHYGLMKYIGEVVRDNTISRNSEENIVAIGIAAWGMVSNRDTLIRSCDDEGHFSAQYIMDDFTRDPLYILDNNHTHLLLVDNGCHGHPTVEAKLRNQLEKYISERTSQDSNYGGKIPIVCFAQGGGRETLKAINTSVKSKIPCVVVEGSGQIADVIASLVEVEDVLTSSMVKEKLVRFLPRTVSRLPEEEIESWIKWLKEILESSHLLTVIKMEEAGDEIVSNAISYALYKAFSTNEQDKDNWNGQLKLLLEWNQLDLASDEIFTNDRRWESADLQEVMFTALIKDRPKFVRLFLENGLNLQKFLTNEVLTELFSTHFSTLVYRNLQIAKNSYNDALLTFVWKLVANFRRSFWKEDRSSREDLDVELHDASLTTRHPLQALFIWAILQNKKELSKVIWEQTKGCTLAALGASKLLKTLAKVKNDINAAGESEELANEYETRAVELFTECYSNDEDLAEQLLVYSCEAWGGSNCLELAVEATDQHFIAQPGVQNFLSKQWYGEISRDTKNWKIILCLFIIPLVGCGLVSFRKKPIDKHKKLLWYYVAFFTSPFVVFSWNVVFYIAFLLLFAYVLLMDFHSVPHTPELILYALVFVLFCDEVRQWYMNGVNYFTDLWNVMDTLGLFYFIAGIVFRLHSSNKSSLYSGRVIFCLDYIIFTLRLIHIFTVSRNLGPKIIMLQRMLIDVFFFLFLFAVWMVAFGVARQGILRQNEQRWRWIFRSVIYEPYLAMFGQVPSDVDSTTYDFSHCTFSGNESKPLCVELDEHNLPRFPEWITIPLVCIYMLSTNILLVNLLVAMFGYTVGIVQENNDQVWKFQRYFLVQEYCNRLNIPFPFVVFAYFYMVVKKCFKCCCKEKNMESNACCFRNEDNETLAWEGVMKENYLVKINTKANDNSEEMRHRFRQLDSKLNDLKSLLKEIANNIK
Chain of human TRPA1 (O75762 whole entry): as the sequence (O75762 whole entry, the tested form may be a part) above
Chain of human TRPA1 Cys621Ser, Cys641Ser and Cys665Ser triple mutant (O75762 whole entry C621S/C641S/C665S): as the sequence (O75762 whole entry, the tested form may be a part) above, with C621S, C641S, C665S counted along it

Hill co-efficient at +100 mV ([1]; +100 mV): 1.7 ± 0.2
EC50 ([1]; EC50 for FFA-evoked whole-cell currents at +100 mV, +100 mV): 44 ± 11 µM
EC50 ([1]; EC50 for FFA-evoked whole-cell currents at −100 mV, −100 mV): 55 ± 4 µM
Hill co-efficient at −100 mV ([1]; −100 mV): 2.4 ± 0.1
increase in Fura2 ratio upon application (murine TRPV1 [2]; FFA from 3.7 to 100 µM): no significant increase
effect on [Ca2+]i increase elicited by the channel's agonist (murine TRPV1 [2]; [6]): inhibited
increase in Fluo4 fluorescence upon application (murine TRPV3; FFA from 3.7 to 100 µM): no significant increase
effect on [Ca2+]i increase elicited by the channel's agonist (murine TRPV3; [6]): inhibited
concentration-response curve in triple cysteine mutant [3]: right-shifted
threshold of activation (rat TRPA1): about 10 µM
response to FFA and AITC together, % of that evoked by FFA alone (rat TRPA1; +100 mV): 300 ± 52%
response to FFA and AITC together, % of that evoked by FFA alone (rat TRPA1; −100 mV): 350 ± 62%
current stimulated by FFA and CA together, % of that evoked by FFA (rat TRPA1; +100 mV): 223 ± 25%
current stimulated by FFA and CA together, % of that evoked by FFA (rat TRPA1; −100 mV): 234 ± 43%
current with FFA at 14°C, % of that evoked by the same concentration at 22°C (rat TRPA1; +100 mV): 226 ± 86%
current with FFA at 14°C, % of that evoked by the same concentration at 22°C (rat TRPA1; −100 mV): 315 ± 85%
increase of FFA-activated current by raising bath Ca2+ to 10 mM (rat TRPA1; +100 mV): 240 ± 39%
decrease of FFA-activated current amplitude in BAPTA-injected oocytes (rat TRPA1; +100 mV): ~ 44%
decrease of FFA-activated current amplitude in BAPTA-injected oocytes (rat TRPA1; −100 mV): ~ 33%
increase of FFA-activated current by raising bath Ca2+ to 10 mM (rat TRPA1; −100 mV): 309 ± 49%
Hill co-efficient at +100 mV (rat TRPA1; +100 mV): 2.2 ± 0.2
EC50 (rat TRPA1; EC50 for current activation at +100 mV, +100 mV): 78 ± 4 µM
EC50 (rat TRPA1; EC50 for current activation at −100 mV, −100 mV): 147 ± 4 µM
Hill co-efficient at −100 mV (rat TRPA1; −100 mV): 2.2 ± 0.1
suppression of 2APB-activated current (murine TRPV1 [4]; +100 mV): 57%
suppression of 2APB-activated current (murine TRPV1 [4]; −100 mV): 75%
agonist effect on Fluo4 fluorescence ([Ca2+]i) in WI-38 cells ([5]; 300 µM): increased the Fluo4 fluorescence
nH (Hill coefficient) ([5]; WI-38 cells): 1.3 ± 0.2
Fluo4 fluorescence change (murine TRPM8; 300 µM FFA): slow fluorescence increase
increase in Fluo4 fluorescence upon application (murine TRPM8; FFA from 3.7 to 100 µM): no significant increase
effect on [Ca2+]i increase elicited by the channel's agonist (murine TRPM8; [6]): inhibited
EC50 (human TRPA1): 57 ± 5 µM
nH (Hill coefficient) (human TRPA1; HEK-A1 cells): 1.6 ± 0.1
SMILES: O=C(O)c1ccccc1Nc1cccc(C(F)(F)F)c1 [FFA, flufenamic acid]
effect on Fluo4 fluorescence in HEK293 cells (HEK293 cells): little effect
